Assay results of several laboratories.
Protocols differ between the studies behind these lines.
Observed: microbial growth

Structure (SMILES)	organism	method	strain	time	MIC
C[C@@H]1[C@H](O)[C@@H](C)/C=C/C=C/C=C/C=C/C=C/C=C/C=C/[C@H](O[C@@H]2O[C@H](C)[C@@H](O)[C@H](N)[C@@H]2O)C[C@@H]2O[C@](O)(C[C@@H](O)C[C@@H](O)[C@H](O)CC[C@@H](O)C[C@@H](O)CC(=O)O[C@H]1C)C[C@H](O)[C@H]2C(=O)O	Saccharomyces cerevisiae	–	–	–	0.5 µg/mL
C/C=C/C/C=C/CCC(=O)[C@H]1O[C@H]1C(N)=O	Saccharomyces cerevisiae	–	–	–	10 to 12 µM
Cc1ccc(C)n1-c1ccc(C(=O)NNC=O)cc1	Saccharomyces cerevisiae	broth dilution	ATCC9763	–	250 µg/mL
Cc1ncc([N+](=O)[O-])n1CCO	Clostridioides difficile	broth dilution	R20291	–	> 0.5 µg/mL
Oc1c(F)cc(-c2nc(-c3ccc(Oc4ccc(C(F)(F)F)cc4)cc3)no2)cc1F	Clostridioides difficile	broth dilution	ATCC43255	48 h	2 to 4 µg/mL
Cc1cc(C)n(C(=O)c2ccc(-n3c(C)ccc3C)cc2)n1	Saccharomyces cerevisiae	broth dilution	ATCC9763	–	> 500 µg/mL
Oc1ccc(-c2nc(-c3ccc(Oc4ccc(C(F)(F)F)cc4)cc3)no2)cc1F	Clostridioides difficile	broth dilution	ATCC43255	48 h	2 to 4 µg/mL
CNc1ccc(-c2nc(-c3ccc(Oc4ccccc4)cc3)no2)cc1	Clostridioides difficile	broth dilution	–	48 h	8 µg/mL
Cc1ccc(C)n1-c1ccc(-c2nnco2)cc1	Saccharomyces cerevisiae	broth dilution	ATCC9763	–	125 µg/mL
CC(CN)c1ccc(Oc2ccc(-c3noc(-c4ccc(O)cc4)n3)cc2)cc1.Cl (racemic)	Clostridioides difficile	broth dilution	–	48 h	16 µg/mL
Clc1ccccc1C(c1ccccc1)(c1ccccc1)n1ccnc1	Saccharomyces cerevisiae	–	–	–	20 to 25 µM
O=[N+]([O-])c1ccc(-c2nc(-c3ccc(Oc4ccccc4)cc3)no2)cc1	Clostridioides difficile	broth dilution	–	48 h	8 µg/mL
Cc1ccc(C)n1-c1ccc(-c2nnc(-c3ccc(O)cc3)[nH]2)cc1	Saccharomyces cerevisiae	broth dilution	ATCC9763	–	31.2 µg/mL
O=C(O)COc1ccc(Oc2ccc(-c3noc(-c4ccc(O)cc4)n3)cc2)cc1	Clostridioides difficile	broth dilution	–	48 h	50 µg/mL
Oc1ccc(-c2nc(-c3ccc(Oc4ccccc4CBr)cc3)no2)cc1	Clostridioides difficile	broth dilution	ATCC43255	48 h	8 to 128 µg/mL
O=C(O)COc1cccc(Oc2ccc(-c3noc(-c4ccc(O)cc4)n3)cc2)c1	Clostridioides difficile	broth dilution	–	48 h	50 µg/mL
Cc1ccc(C)n1-c1ccc(-c2nnc(S)s2)cc1	Saccharomyces cerevisiae	broth dilution	ATCC9763	–	62.5 µg/mL
